Yeast life ext = extends the lifespan of yeast | S. cerevisiae growth with nicotinamide, OD615; deaD strain in restrictive glucose medium | inhibition of the nicotinamide effect, % at 10 µM | 130,000 tested, 0.68% active | AID 775;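 active means inhibition above a set limit, placed 3 SD over the median of all compounds, cut at about 26% in these data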
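assay system = DeaD-strain S. cerevisiae | measured by = absorbance at 615 nm | probe or stimulus = nicotinamide 1.5 mM | buffer or medium = CSMM-D glucose medium, restrictive | times = 48 h at 30 °C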
Yeast growth inh = yeast BB579 growth reduction in restrictive medium. S. cerevisiae BB579 growth, OD615, 48 h. inhibition, % at 10 µM. AID 804. 140,000 tested, 0.51% active;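 active means inhibition above a set limit, 3 SD over the mean compound inhibition, cut at about 44% in these data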
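System: Saccharomyces cerevisiae DeaD strain BB579, replicative lifespan model yeast | Buffer or medium: Restrictive glucose-based CSMM-D medium | Times: 4 h preincubation and 48 h exposure at 30 °C | Detection: OD615 turbidity measurement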
RAM inhibit = blocks the yeast RAM network | 190,000 tested, 1.8% active | S. cerevisiae dse1pr::URA3 reporter, 5-FOA growth OD615, 2 d; analog-sensitive cbk1-as2 kinase mutant strain | inhibition, % at 50 µM;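 active means inhibition above a set limit, 3 SD over mean compound inhibition, cut at about 8.4% in these data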;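 further: inhibition rescues growth on 5-FOA so higher OD means more RAM inhibition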
b-catenin transl = modulators of beta-catenin nuclear translocation. HeLa beta-catenin nuclear translocation, immunofluorescence imaging. nuclear translocation activity, % at 5 µM. 190,000 tested, 0.3% active. AID 1665;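 active means nuclear translocation activity above 50% at 5 µM, with a well cell count of 50 or more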;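 further: per-cell ratio of nuclear to cytoplasmic median beta-catenin stain intensity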
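Test system: human HeLa cell line; Doses: 5 µM primary, 0.02–20 µM confirmation; Incubation: 24 h compound exposure, 37°C; Detection: beta-catenin immunofluorescence imaging with DAPI; Read-out: beta-catenin nuclear/cytoplasmic ratio, % activation.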
Efa HMGR inh = E. faecalis class II HMG-CoA reductase inhibition. purified E. faecalis HMGR, NADPH absorbance 340 nm kinetic. inhibition, % at 10 µM. 190,000 tested, 0.41% active. AID 1066;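 active means inhibition above a set limit, the median over all tested compounds plus 3 SD, cut at about 9.5% in these data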;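 further: enzyme runs in reverse so mevalonate oxidation gives rising NADPH absorbance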
MT stabilizer = microtubule stabilizers in HeLa cells; HeLa tubulin immunostaining HCS, 24 h; share of cells brighter than vehicle mean+2SD; % tubulin-high responders, % at 10 µM; 200,000 tested, 0.83% active; AID 2205;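 active means plate Z-score above 3 for both tubulin-high and condensed-nucleus cell shares, with cell loss under 80%, at 10 µM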;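 further: anti alpha tubulin signal scored within the nucleus-defined area of each cell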
Large screens that a line does not name were inactive. A selection: hits, their analogues and other compounds. The true share with any hit is near 3.5%.

CCOC(=O)C1CC(=O)c2cc(OC)c(OC)cc2C1 (stereo not drawn)	none (no result: Yeast life ext, Yeast growth inh, RAM inhibit, Efa HMGR inh, MT stabilizer)
Cc1nn(C(=O)c2ccc([N+](=O)[O-])cc2)c(C)c1Br	none (no result: Yeast life ext, Yeast growth inh, RAM inhibit, Efa HMGR inh, MT stabilizer)
CC(=O)NC12CC3CC(C1)CC(C(=O)Nc1nccs1)(C3)C2	RAM inhibit 10
Cc1cccnc1Nc1nc(-c2ccccn2)cs1	Yeast growth inh 94.9
COc1ccccc1C1CCCN1Cc1nc(-c2ccc(C)s2)oc1C (stereo not drawn)	Efa HMGR inh 12 (no result: Yeast life ext, Yeast growth inh)
Cc1ccc(C(=O)N(c2ccccc2)C2CC(C)N(C(=O)c3ccco3)c3ccccc32)cc1 (stereo not drawn)	Yeast life ext 34
Cn1nnnc1SCC(=O)NC1CCCc2ccccc21 (stereo not drawn)	none (no result: Yeast life ext, Yeast growth inh)
CCOC(=O)C1=C(c2ccccc2)N=c2s/c(=C\c3ccco3)c(=O)n2C1c1cccs1 (stereo not drawn)	none
C/C=C/COC(=O)c1[nH]c2c(c1C)C(=O)CC(c1ccco1)C2 (stereo not drawn)	b-catenin transl 154
Cc1ccc(C)c(C(=O)Nc2cc(C)nn2-c2nc(C)cc(C)n2)c1	MT stabilizer 13 (no result: Yeast life ext, Yeast growth inh)
Cc1ccc(/C=C/C(=O)C2C(=O)c3ccccc3C2=O)cc1	Yeast life ext 42
O=c1[nH]c2ccccc2nc1Cc1ccccc1	Yeast life ext 43
Cc1cc(-c2ccccc2)nc(Oc2cccc(C(F)(F)F)c2)c1S(C)(=O)=O	none
C=CCN(c1cccc(C(F)(F)F)c1)S(=O)(=O)c1cccc(C(=O)OCC(=O)NC(N)=O)c1	RAM inhibit 9.1
CC1CCCC(NC(=O)COC(=O)[C@@H](NC(=O)c2ccco2)C(C)C)C1C (stereo partly drawn)	none (no result: Yeast life ext, Yeast growth inh)
C/C(=N\Nc1ccc([N+](=O)[O-])cc1)c1ccc(N)cc1	Yeast growth inh 97
N#Cc1c(-c2ccccc2)nc(SCC(=O)Nc2ccccc2)[nH]c1=O	none
Cc1ccc(OCC(=O)Nc2ccc(S(=O)(=O)Nc3onc(C)c3C)cc2)cc1	RAM inhibit 10
COc1cc([N+](=O)[O-])cc2cc(C(=O)N3CCN=C3c3ccccc3)c(=O)oc12	RAM inhibit 8.9 (no result: Yeast life ext, Yeast growth inh)
N#CCC(CNc1ncc(C(F)(F)F)cc1Cl)OC(=O)c1ccc(Cl)cc1Cl (stereo not drawn)	RAM inhibit 9.6
COc1cc2c(cc1OC)C(c1cccs1)N(C(=O)c1cccc(S(=O)(=O)N(C)C)c1)CC2 (stereo not drawn)	none (no result: Yeast life ext, Yeast growth inh, RAM inhibit, Efa HMGR inh, MT stabilizer)
COc1cccc(NC(=O)NC2CCCc3ccccc32)c1 (stereo not drawn)	RAM inhibit 8.8 (no result: Yeast life ext, Yeast growth inh)
CCc1nn(-c2cc(Cl)ccc2OC)c2c1C(=O)CCC2	MT stabilizer 27
O=C(Nc1ccccc1Oc1ccccc1)c1cccc([N+](=O)[O-])c1	none
CCC(=O)NC(/C=C/c1ccccc1)c1cc([N+](=O)[O-])c2cccnc2c1O (stereo not drawn)	RAM inhibit 11
c1ccc(N/N=C(\Cc2nc3ccccc3[nH]2)c2ccccc2)cc1	none (no result: b-catenin transl)
Cc1cc(C)c2[nH]c(=O)c(CN(Cc3cccnc3)C(=S)NCCCN(C)C)cc2c1	none (no result: Yeast life ext, Yeast growth inh)
Cn1cc(CN2CCC(C(O)c3cccs3)CC2)c(-c2ccccc2F)n1 (stereo not drawn)	none (no result: Yeast life ext, Yeast growth inh, RAM inhibit, Efa HMGR inh, MT stabilizer)
C1CCC(c2nn3c(-c4n[nH]c5c4CCC5)nnc3s2)CC1	none
Cc1ccc(-n2nnnc2-c2cccc(C)c2)cc1	none (no result: Yeast life ext, Yeast growth inh)
COc1ccc(C2CC3(CC(C)(C)NC(=S)N3)Oc3cc(O)cc(C)c32)cc1 (stereo not drawn)	RAM inhibit 9.7
Cc1ccc(C2c3c(-c4ccccc4O)n[nH]c3C(=O)N2Cc2ccncc2)cc1 (stereo not drawn)	MT stabilizer 27.0
CCOC(=O)C1(Cc2cccc(F)c2)CCN(C(=O)c2ccoc2C)CC1	none (no result: Yeast life ext, Yeast growth inh)
COc1ccc(C2=NOC(C(=O)NCc3cccs3)C2)cc1OC (stereo not drawn)	MT stabilizer 41 (no result: b-catenin transl)
CCOc1ccc(NS(=O)(=O)c2cc(NC(=O)c3ccc(C)cc3)ccc2Cl)cc1	MT stabilizer 21
COc1cc(/C=C(\C#N)C(=O)NCC2CCCO2)ccc1OCCC(C)C (stereo not drawn)	none (no result: Yeast life ext, Yeast growth inh, RAM inhibit, Efa HMGR inh, MT stabilizer)
COc1ccc(N2CCN(C(=S)NC(C)c3ccccc3)CC2)cc1 (stereo not drawn)	none (no result: Yeast life ext, Yeast growth inh)
COC(=O)c1ccc(NC(=O)CNc2ccccc2)cc1	none (no result: Yeast life ext, Yeast growth inh)
Cc1ccc(NC(=O)COC(=O)/C(=C/c2cccs2)c2cccs2)cc1S(=O)(=O)N(C)C	RAM inhibit 8.9
CNC(=S)N/N=C1\C(=O)c2cccc3cccc1c23	none
Cc1ccc(C(=O)NC(=S)Nc2cccc(-c3nc4ccccc4s3)c2)cc1	Efa HMGR inh 10.2
CCN(CC)c1ccc(-c2nn3c(-c4n[nH]c5c4CCC5)nnc3s2)cc1	b-catenin transl 65, MT stabilizer 23
O=C(NCCNC(=O)c1ccc([N+](=O)[O-])cc1)c1ccncc1	none (no result: Yeast life ext, Yeast growth inh)
CCCCNC(=O)/C(C#N)=c1\s/c(=C\c2ccccc2OC(F)F)c(=O)n1CCCOC	RAM inhibit 9.2
N#Cc1c(-c2ccccc2)nc(SCC(=O)Nc2nnc(C(F)(F)F)s2)[nH]c1=O	Efa HMGR inh 13.0 (no result: Yeast life ext, Yeast growth inh)
COc1ccc(C2NC(=O)c3sc4nc(C)c(C(C)=O)c(-c5ccc(Cl)cc5)c4c3N2)cc1 (stereo not drawn)	RAM inhibit 10
Cc1cccc(Nc2nc(-c3cccs3)cs2)n1	none (no result: Yeast life ext)
CCOC(=O)c1c(N)sc(C(=O)OCCOC)c1C	Efa HMGR inh 12.7 (no result: Yeast life ext, Yeast growth inh)
CCc1nnc(NC(=O)c2cccc(S(=O)(=O)N(C)c3ccccc3)c2)s1	Yeast life ext 71.5
CCCCc1ccc(NC(=S)NCc2ccc(OC)cc2)cc1	none (no result: Yeast life ext, Yeast growth inh)
CCOC(=O)C1=C(C)Nc2nc(=S)[nH]n2C1c1ccc(Cl)cc1 (stereo not drawn)	Yeast life ext 61.8
CC1=C(C(=O)OCc2ccc3c(c2)OCO3)C(c2ccc(F)cc2)NC(=O)N1 (stereo not drawn)	MT stabilizer 15
c1ccc(Nc2nc(NCc3ccco3)c3ccccc3n2)cc1	none (no result: Yeast life ext, Yeast growth inh, RAM inhibit, Efa HMGR inh, MT stabilizer)
COc1cc(NC(=O)c2cccs2)c(OC)cc1NC(=O)CCC(=O)Nc1ccc2ncccc2c1	none (no result: Yeast life ext, Yeast growth inh)
CC(=O)NC1C(=O)N=C(SCC(=O)Nc2ccc(C(F)(F)F)cc2Cl)NC1=O (stereo not drawn)	none (no result: Yeast life ext, Yeast growth inh)
Cc1cccc(/N=C/c2c(O)ccc3oc4c(c23)CCCC4)n1	Yeast life ext 30.8
O=C(/C=C/c1ccco1)NC(=S)Nc1cccc(-c2nc3ccccc3o2)c1	b-catenin transl 53.8, MT stabilizer 27.7

Assay outcomes as filed in PubChem.
